In ChEMBL document CHEMBL3232993, “Design, synthesis, and structure-activity relationship of a novel series of GluN2C-selective potentiators” (J Med Chem, 2014):
Calls of active or inactive are those of the source. The calls are words filed in the database; no cut-off is given here.

Experiments:
[1] = molecular target: Glutamate NMDA receptor; Grin1/Grin2a (Rattus norvegicus, UniProt P35439+Q00959); test: Inhibition of rat recombinant GluN1/GluN2A expressed in Xenopus laevis oocytes assessed as reduction in current response; format: cell-based
[2] = molecular target: Glutamate NMDA receptor; Grin1/Grin2b (Rattus norvegicus) (UniProt P35439+Q00960); test: Potentiation of rat recombinant GluN1/GluN2B expressed in Xenopus laevis oocytes assessed as increase in glutamate/glycine-induced current response at 30 uM by two-electrode voltage clamp technique relative to control; format: cell-based
How it was run: (§1)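 Two-electrode voltage clamp at −40 mV on Xenopus oocytes coexpressing GluN1 with GluN2A, 2B, 2C or 2D. […] Compounds came from 20 mM DMSO stocks, with 0.05–0.5% final DMSO. Some GluN2A oocytes were injected with K-BAPTA to limit current run-up. Recording solution was pH 7.4, 23 °C.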

[3] = molecular target: Glutamate NMDA receptor; Grin1/Grin2a (Rattus norvegicus) (UniProt P35439+Q00959); test: Potentiation of rat recombinant GluN1/GluN2A expressed in Xenopus laevis oocytes assessed as increase in glutamate/glycine-induced current response at 30 uM by two-electrode voltage clamp technique relative to control; format: cell-based; how it was run: as §1
[4] = molecular target: Ionotropic glutamate receptor NMDA 1/2D (Rattus norvegicus, UniProt P35439+Q62645); test: Inhibition of rat recombinant GluN1/GluN2D expressed in Xenopus laevis oocytes assessed as reduction in current response; format: cell-based
[5] = molecular target: Ionotropic glutamate receptor NMDA 1/2D (Rattus norvegicus) (UniProt P35439+Q62645); test: Potentiation of rat recombinant GluN1/GluN2D expressed in Xenopus laevis oocytes assessed as increase in glutamate/glycine-induced current response at 30 uM by two-electrode voltage clamp technique relative to control; format: cell-based; how it was run: as §1
[6] = molecular target: T1, Glutamate NMDA receptor; Grin1/Grin2c (Rattus norvegicus) (UniProt P35439+Q00961); test: Potentiation of rat recombinant GluN1/GluN2C expressed in Xenopus laevis oocytes assessed as increase in glutamate/glycine-induced current response at 30 uM by two-electrode voltage clamp technique relative to control; format: cell-based; how it was run: as §1
[7] = molecular target: Glutamate NMDA receptor; Grin1/Grin2b (Rattus norvegicus, UniProt P35439+Q00960); test: Inhibition of rat recombinant GluN1/GluN2B expressed in Xenopus laevis oocytes assessed as reduction in current response; format: cell-based
[8] = molecular target: T1, Glutamate NMDA receptor; Grin1/Grin2c (Rattus norvegicus); test: Effect on rat recombinant GluN1/GluN2C expressed in Xenopus laevis oocytes assessed as reversal potential of glycine/glutamate-induced current response (reference value: -5.1 +/- 0.8 mV); format: cell-based
How it was run: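 Reversal potential of GluN1/GluN2C currents in cRNA-injected Xenopus oocytes by two-electrode voltage clamp. […] Recording solution was Ba²⁺-containing HEPES saline, pH 7.4, 23 °C.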

[9] = organism: Homo sapiens; test: Potentiation of recombinant GABA receptor (unknown origin)
[10] = organism: Homo sapiens; test: Potentiation of recombinant nicotinic receptor (unknown origin)
[11] = molecular target: T1, Glutamate NMDA receptor; Grin1/Grin2c (Rattus norvegicus); test: Potentiation of rat recombinant GluN1/GluN2C expressed in Xenopus laevis oocytes assessed as increase in glutamate/glycine-induced current response at 100 uM by two-electrode voltage clamp technique relative to control; format: cell-based; how it was run: as §1
[12] = organism: Homo sapiens; test: Potentiation of recombinant glycine receptor (unknown origin)
[13] = molecular target: Glutamate receptor 1 (Rattus norvegicus) (UniProt P19490); test: Potentiation of recombinant homomeric GluA1 AMPA receptor (rat) at 30 uM relative to control
Sequence of Glutamate receptor 1 (Rattus norvegicus) (P19490 whole entry, looked up): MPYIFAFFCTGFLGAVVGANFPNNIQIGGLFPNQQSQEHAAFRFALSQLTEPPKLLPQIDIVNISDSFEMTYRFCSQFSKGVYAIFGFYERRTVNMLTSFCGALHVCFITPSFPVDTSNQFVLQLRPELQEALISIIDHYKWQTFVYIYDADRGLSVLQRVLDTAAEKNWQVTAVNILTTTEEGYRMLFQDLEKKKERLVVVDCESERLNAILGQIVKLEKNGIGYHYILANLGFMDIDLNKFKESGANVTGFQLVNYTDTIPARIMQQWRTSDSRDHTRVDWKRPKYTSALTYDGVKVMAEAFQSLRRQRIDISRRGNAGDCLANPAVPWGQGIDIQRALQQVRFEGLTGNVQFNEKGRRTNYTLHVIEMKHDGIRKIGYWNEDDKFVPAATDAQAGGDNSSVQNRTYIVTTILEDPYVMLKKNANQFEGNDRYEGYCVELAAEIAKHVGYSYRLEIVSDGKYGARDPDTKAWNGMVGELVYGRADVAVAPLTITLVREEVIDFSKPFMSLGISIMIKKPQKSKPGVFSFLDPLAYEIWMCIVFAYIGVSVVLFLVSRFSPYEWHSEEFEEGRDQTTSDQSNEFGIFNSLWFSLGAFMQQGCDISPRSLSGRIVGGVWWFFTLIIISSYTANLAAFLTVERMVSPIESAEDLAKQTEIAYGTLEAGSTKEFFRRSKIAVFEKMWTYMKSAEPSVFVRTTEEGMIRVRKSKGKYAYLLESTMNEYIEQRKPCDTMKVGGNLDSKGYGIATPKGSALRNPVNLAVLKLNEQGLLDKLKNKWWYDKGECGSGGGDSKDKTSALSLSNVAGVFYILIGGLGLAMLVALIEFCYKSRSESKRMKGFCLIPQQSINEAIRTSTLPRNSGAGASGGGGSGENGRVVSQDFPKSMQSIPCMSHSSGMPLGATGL

[14] = organism: Homo sapiens; test: Potentiation of recombinant purinergic receptor (unknown origin)
[15] = molecular target: T1, Glutamate NMDA receptor; Grin1/Grin2c (Rattus norvegicus); test: Agonist activity at rat recombinant GluN1/GluN2C expressed in Xenopus laevis oocytes by two-electrode voltage clamp technique relative to control; format: cell-based
[16] = molecular target: T1, Glutamate NMDA receptor; Grin1/Grin2c (Rattus norvegicus); test: Potentiation of rat recombinant GluN1/GluN2C expressed in Xenopus laevis oocytes assessed as glycine-induced current response at 68 uM by two-electrode voltage clamp technique; format: cell-based
[17] = organism: Homo sapiens; test: Potentiation of recombinant kainate receptor (unknown origin)
[18] = molecular target: T1, Glutamate NMDA receptor; Grin1/Grin2c (Rattus norvegicus); test: Potentiation of rat recombinant GluN1/GluN2C expressed in Xenopus laevis oocytes assessed as glutamte/glycine-induced current response at 20 uM at -40 mV; format: cell-based
[19] = molecular target: T1, Glutamate NMDA receptor; Grin1/Grin2c (Rattus norvegicus); test: Potentiation of rat recombinant GluN1/GluN2C expressed in Xenopus laevis oocytes assessed as glutamate-induced current response at 68 uM by two-electrode voltage clamp technique; format: cell-based
[20] = molecular target: Glutamate receptor ionotropic, kainate 2 (Rattus norvegicus) (UniProt P42260); test: Potentiation of recombinant homomeric GluK2 receptor (rat) at 120 uM relative to control
Sequence of Glutamate receptor ionotropic, kainate 2 (Rattus norvegicus) (P42260 whole entry, looked up): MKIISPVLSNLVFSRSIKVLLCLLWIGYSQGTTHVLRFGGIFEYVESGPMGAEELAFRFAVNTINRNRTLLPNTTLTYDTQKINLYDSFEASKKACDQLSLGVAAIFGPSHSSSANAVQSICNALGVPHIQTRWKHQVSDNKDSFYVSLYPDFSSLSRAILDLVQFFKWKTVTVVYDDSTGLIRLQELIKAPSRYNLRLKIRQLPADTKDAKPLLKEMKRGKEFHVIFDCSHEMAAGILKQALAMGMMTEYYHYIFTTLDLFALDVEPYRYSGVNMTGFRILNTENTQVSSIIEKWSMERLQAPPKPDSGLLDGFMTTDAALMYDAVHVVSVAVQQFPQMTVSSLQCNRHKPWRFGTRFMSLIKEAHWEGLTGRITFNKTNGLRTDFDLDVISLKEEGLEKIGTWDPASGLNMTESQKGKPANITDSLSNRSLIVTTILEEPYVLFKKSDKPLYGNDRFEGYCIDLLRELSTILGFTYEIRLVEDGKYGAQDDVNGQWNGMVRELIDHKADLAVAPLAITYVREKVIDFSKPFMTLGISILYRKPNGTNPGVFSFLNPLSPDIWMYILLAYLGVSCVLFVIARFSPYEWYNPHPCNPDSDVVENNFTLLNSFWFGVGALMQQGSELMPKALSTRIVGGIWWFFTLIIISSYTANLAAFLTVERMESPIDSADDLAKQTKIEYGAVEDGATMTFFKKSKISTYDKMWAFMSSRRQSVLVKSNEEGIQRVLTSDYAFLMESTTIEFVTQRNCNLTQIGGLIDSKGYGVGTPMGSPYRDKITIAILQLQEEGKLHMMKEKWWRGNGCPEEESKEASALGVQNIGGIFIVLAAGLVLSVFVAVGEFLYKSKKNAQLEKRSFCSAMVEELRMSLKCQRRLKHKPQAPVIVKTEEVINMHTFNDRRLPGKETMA

[21] = molecular target: T1, Glutamate NMDA receptor; Grin1/Grin2c (Rattus norvegicus); test: Potentiation of rat recombinant GluN1/GluN2C expressed in Xenopus laevis oocytes assessed as glutamte/glycine-induced current response at 20 uM at 30 mV; format: cell-based
[22] = organism: Homo sapiens; test: Potentiation of recombinant serotonin receptor (unknown origin)

An IC50 [1] of 18 µM, an Activity [2] of 20% and an Activity [3] of 44% were found for COC(=O)c1ccc(C2C(C(=O)c3ccncc3)=C(O)C(=O)N2CCc2cccc3ccccc23)cc1 (centres undefined) in this work. The IC50 [4] was 5.7 µM, the Activity [5] was 18% and the Activity [6] was 34%. It also gave an IC50 [7] of 7.2 µM.
In the case of COC(=O)c1ccc(C2C(C(C)=O)=C(O)C(=O)N2CCc2c[nH]c3ccccc23)cc1 (centres undefined), the Activity [8] is reported as -5 mV, the Activity [9] is reported as “inactive” and the Activity [10] is reported as “inactive”. The max activation [11] was 238%, the Activity [12] was “inactive” and the Activity [13] was 97%. The Activity [14] was “inactive”, the Activity [15] was “inactive” and the Activity [16] was “inactive”. For the same compound, the Activity [17] was “inactive”, the Activity [6] was 196% and the max activation [6] was 275%. The Activity [18] was 202%, the Activity [19] was “inactive” and the Activity [20] was 95%. The Activity [21] was 180% and the Activity [22] was “inactive”.
